Folding enthalpy and Tm data for 55 sequences are collected here from the array DNA melting data of Ke et al. (doi:10.1101/2024.01.08.574731).

Data set [1] is described as follows: folding enthalpy; higher = less favourable; fluorescence melt of hairpins on a sequencing array, two-state fit. Conditions: sodium 0.088 M. The essentials: (§1)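 Hairpins were imaged by Cy3 fluorescence on a sequenced MiSeq flow cell with annealed Cy3 and quencher oligos, in 50 mM Na-HEPES pH 8.0, 25 mM NaCl, in 2.5 °C steps up to 60 °C. Bootstrapped two-state fits of normalised signals gave melting temperature and folding enthalpy. Four replicates were combined by inverse variance, and fitted temperatures were raised by 9.35 °C to match UV melts.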

The nature of data set [2]: melting temperature; fluorescence melt of hairpins on a sequencing array, two-state fit, raised by 9.35 °C to match UV melts. Conditions: sodium 0.088 M. The method in brief:
as §1

As for GATTTCCGAAAGGACATC (((.(((....))).))), the folding enthalpy in data set [1] was -27.1 kcal/mol. In data set [2], the Tm was found to be 38 °C.

As for GATCGGACAGCCGATC ((((((....)))))), the folding enthalpy in data set [1] was -36.9 kcal/mol. Moreover, in data set [2], the Tm was 52.4 °C.

For GCGAGGCGAAAGCCGGGC ((..(((....)))..)), in data set [1], the folding enthalpy is -20.8 kcal/mol. In addition, the Tm in data set [2] came to 65.7 °C.

As for GGTACCGCGAAAGCGACC (((..(((....)))))), in data set [1], the folding enthalpy was -10.2 kcal/mol. In addition, the Tm in data set [2] came out at 28.1 °C.

As to GACCACGAAAGTGAGGTC ((((((....)))..))), the folding enthalpy in data set [1] is -22.8 kcal/mol. The Tm in data set [2] was 48.3 °C.

GGGAACGAAAGTTCGCCC ((((((....)))..))): in data set [1], the folding enthalpy is -14.8 kcal/mol. The Tm in data set [2] worked out at 46.4 °C.

GTCGCCGAAAGGCCGGAC ((((((....)))..))): the folding enthalpy in data set [1] is -13.1 kcal/mol. Further, the Tm in data set [2] amounted to 41.6 °C.

With GTGGGGGGAAACTCCCGC (.(((.(....).))).), the folding enthalpy in data set [1] was -21.4 kcal/mol. Besides, the Tm in data set [2] was 48.8 °C.

On to GTGAGCGAAAGCTTCAC ((((((....))).))), for which, in data set [1], the folding enthalpy was -19.1 kcal/mol. In data set [2], the Tm was found to be 50.9 °C.

Regarding GATCGCCCGGCGATC ((((((...)))))), the folding enthalpy in data set [1] was -40.9 kcal/mol. Also, the Tm in data set [2] was 68.5 °C.

With GCTATTGGAAACGATAGC (((((.(....).))))), in data set [1], the folding enthalpy is -32.4 kcal/mol. Besides, in data set [2], the Tm is 44.8 °C.

Consider GCAGAGCGAAAGCCTTGC (((..((....))..))), for which the folding enthalpy in data set [1] was -14.5 kcal/mol. The Tm in data set [2] worked out at 43.5 °C.

GCGGGTGGAAACGCCTGC ((.((.(....).)).)): in data set [1], the folding enthalpy is -28 kcal/mol. For the same sequence, the Tm in data set [2] was 51.7 °C.

For GCATTCGCGAAAGCGTGC (((..(((....)))))), the folding enthalpy in data set [1] was -11.8 kcal/mol. Besides, in data set [2], the Tm worked out at 41.8 °C.

GAGAACACGAAAGTGCTC (((..(((....)))))): the folding enthalpy in data set [1] is -15.6 kcal/mol. For the same sequence, the Tm in data set [2] is 32.9 °C.

Consider GATCGTTTAAACGATC ((((((....)))))), for which the folding enthalpy in data set [1] is -48.9 kcal/mol. In data set [2], the Tm came out at 56.1 °C.

As to GATCGCCCCTGCGATC ((((((....)))))), the folding enthalpy in data set [1] was -33.6 kcal/mol. Besides, in data set [2], the Tm turned out to be 67.2 °C.

For TATTGGAAACAATA (((((....))))), the folding enthalpy in data set [1] is -5.94 kcal/mol. The Tm in data set [2] was found to be 25.5 °C.

Take GTGTACGGAAACGCACAC ((((.((....)).)))): the folding enthalpy in data set [1] was -38.1 kcal/mol. The Tm in data set [2] is 49.1 °C.

Take GGCTCTGGAAACAGAACC ((.((((....)))).)): the folding enthalpy in data set [1] is -35.1 kcal/mol. In addition, the Tm in data set [2] was 42.3 °C.

In the case of GCTGTCCGAAAGGAGAGC (((.(((....))).))), in data set [1], the folding enthalpy is -34 kcal/mol. In data set [2], the Tm was 57 °C.

For the sequence GGGGACGGAAACGTCTCC ((.((((....)))).)), the folding enthalpy in data set [1] is -27.5 kcal/mol. Moreover, the Tm in data set [2] was 57.2 °C.

With GTACCTGGAAACAGGCAC ((.((((....)))).)), the folding enthalpy in data set [1] is -22.1 kcal/mol. For the same sequence, the Tm in data set [2] stood at 42.5 °C.

Turning to GCGAATCATCGC ((((....)))), the folding enthalpy in data set [1] is -23.6 kcal/mol. In addition, in data set [2], the Tm was 47.6 °C.

Regarding GAGCGACGAAAGTCCCTC (((.(((....))).))), in data set [1], the folding enthalpy was -16.1 kcal/mol. The Tm in data set [2] came to 43.6 °C.

For the sequence GTCAGAGGAAACTCTGGC (.(((((....))))).), the folding enthalpy in data set [1] is -30.4 kcal/mol. The Tm in data set [2] came to 50.3 °C.

Turning to GGCCAGGGAAACCCAGCC (((..((....))..))), the folding enthalpy in data set [1] was -30.5 kcal/mol. For the same sequence, the Tm in data set [2] amounted to 42.1 °C.

In the case of GAGTTTCCGAAAGGACTC (((..(((....)))))), the folding enthalpy in data set [1] is -13.3 kcal/mol. Moreover, the Tm in data set [2] stood at 30 °C.

Turning to GCCTAGCGAAAGCTTAGC ((..(((....)))..)), the folding enthalpy in data set [1] is -12.6 kcal/mol. Moreover, in data set [2], the Tm is 36.8 °C.

Regarding GCCAGTGGAAACGTTGGC ((((..(....)..)))), the folding enthalpy in data set [1] is -24.4 kcal/mol. The Tm in data set [2] turned out to be 48.2 °C.

GCCTGTGGAAACGCAGGC (((((.(....).))))): the folding enthalpy in data set [1] was -38 kcal/mol. Moreover, the Tm in data set [2] was 59.9 °C.

On to GCGGTCGGAAACGACCAC (.(((((....))))).), for which the folding enthalpy in data set [1] was -11.6 kcal/mol. Besides, the Tm in data set [2] turned out to be 48.4 °C.

Consider CGAACCGGAAACGGCTCG (((.(((....))).))), for which the folding enthalpy in data set [1] was -35.5 kcal/mol. The Tm in data set [2] came to 49.9 °C.

With GCCACTGGAAACAGCAGC ((..(((....)))..)), the folding enthalpy in data set [1] is -11.8 kcal/mol. Besides, in data set [2], the Tm was found to be 25.5 °C.

For the sequence GACTTACGAAAGTAGTC (((.(((....)))))), the folding enthalpy in data set [1] is -26.8 kcal/mol. Besides, the Tm in data set [2] came to 43.1 °C.

GATCGGTTTCCGATC ((((((...)))))): the folding enthalpy in data set [1] was -34.7 kcal/mol. In addition, in data set [2], the Tm amounted to 59 °C.

Take GCAGCCGAAAGGCTCTGC ((((((....)))..))): in data set [1], the folding enthalpy is -12.2 kcal/mol. Further, the Tm in data set [2] came out at 46.3 °C.

As to GATCCCCGAAGGGATC ((((((....)))))), in data set [1], the folding enthalpy is -15.6 kcal/mol. For the same sequence, in data set [2], the Tm turned out to be 57.1 °C.

On to GCCGCAGGAAACCGCGGC (((((.(....).))))), for which, in data set [1], the folding enthalpy was -32.1 kcal/mol. In data set [2], the Tm was determined as 67.8 °C.

Take GGTCCCGGAAACAGGACC (((((.(....).))))): the folding enthalpy in data set [1] was -28.6 kcal/mol. The Tm in data set [2] amounted to 49.7 °C.

On to GCTGGACGAAAGTCGAGC (((.(((....))).))), for which the folding enthalpy in data set [1] is -44.2 kcal/mol. In addition, the Tm in data set [2] was 56.2 °C.

Consider GTTATCGGAAACGATAAC (((((((....))))))), for which, in data set [1], the folding enthalpy was -46.2 kcal/mol. Also, the Tm in data set [2] turned out to be 57 °C.

On to GTTCACGAAAGTGTTAAC ((((((....)))..))), for which the folding enthalpy in data set [1] is -12.2 kcal/mol. Also, the Tm in data set [2] was found to be 28 °C.

Regarding AAGGGGAAACCCTT (((((....))))), in data set [1], the folding enthalpy is -13.8 kcal/mol. Besides, in data set [2], the Tm amounted to 46 °C.

Consider GACACCGAAAGGTCTGTC ((((((....)))..))), for which the folding enthalpy in data set [1] is -16.6 kcal/mol. The Tm in data set [2] stood at 35.2 °C.

Consider GGCGACGAAAGTCCGGCC ((((((....)))..))), for which the folding enthalpy in data set [1] was -21.7 kcal/mol. Further, the Tm in data set [2] stood at 51.5 °C.

In the case of GATCGGGAACCCGATC ((((((....)))))), the folding enthalpy in data set [1] is -42.4 kcal/mol. Also, the Tm in data set [2] worked out at 63.7 °C.

Take GCAACCGAAAGGTGTGC ((((((....))).))): in data set [1], the folding enthalpy was -23.2 kcal/mol. In addition, the Tm in data set [2] came to 52.4 °C.

As for GCTCTAGGAAACTAGAAC (.(((((....))))).), the folding enthalpy in data set [1] was -14.2 kcal/mol. In data set [2], the Tm worked out at 29.7 °C.

In the case of GATCTATGTATAGATC ((((((....)))))), the folding enthalpy in data set [1] is -36.9 kcal/mol. In data set [2], the Tm was 48.2 °C.

With GCACTGCGAAAGCGGAGC ((.(.((....)).).)), the folding enthalpy in data set [1] was -19.8 kcal/mol. In data set [2], the Tm is 49.9 °C.

Regarding GCAATTCCGAAAGGATGC (((..(((....)))))), in data set [1], the folding enthalpy is -21.5 kcal/mol. For the same sequence, the Tm in data set [2] stood at 38 °C.

For GATCGGCGTCCCGATC ((((((....)))))), the folding enthalpy in data set [1] is -40.3 kcal/mol. Further, the Tm in data set [2] turned out to be 55.4 °C.

Turning to GCTAAGCGAAAGCTATGC ((..(((....)))..)), the folding enthalpy in data set [1] was -20.4 kcal/mol. Besides, the Tm in data set [2] amounted to 43.5 °C.

Turning to GTCCCTGGAAACAGGAAC ((.((((....)))).)), the folding enthalpy in data set [1] is -21.6 kcal/mol. Besides, the Tm in data set [2] is 36.1 °C.
